Reference: ChEMBL document CHEMBL3877292, “Synthesis and evaluation of novel hybrids β-carboline-4-thiazolidinones as potential antitumor and antiviral agents” (Eur J Med Chem, 2016)

Key:
[1] = Antiproliferative activity against human U251 cells after 48 hrs by SRB assay; assay type: functional; conditions: U-251, 48 h
Procedure, shortened: (§1)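 Cells grown in RPMI 1640 with 5% FBS, with penicillin/streptomycin in experimental cultures. Exposed in triplicate to 0.25, 2.5, 25 and 250 µg/mL in DMSO/RPMI for 48 h at 37 °C under 5% CO2. Plates were TCA-fixed before (T0) and after treatment, then stained with sulforhodamine B and read at 540 nm. GI50 was obtained by non-linear regression against untreated growth. Doxorubicin served as positive control.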

[2] = Antiproliferative activity against human MCF7 cells after 48 hrs by SRB assay; assay type: functional; conditions: MCF7, 48 h; procedure, shortened: as §1
[3] = Antiproliferative activity against human NCI/ADR-RES cells after 48 hrs by SRB assay; assay type: functional; procedure, shortened: as §1
[4] = Antiproliferative activity against human 786-0 cells after 48 hrs by SRB assay; assay type: functional; conditions: 786-0, 48 h; procedure, shortened: as §1
[5] = Antiproliferative activity against human NCI-H460 cells after 48 hrs by SRB assay; assay type: functional; conditions: NCI-H460, 48 h; procedure, shortened: as §1
[6] = Antiproliferative activity against human OVCAR3 cells after 48 hrs by SRB assay; assay type: functional; conditions: OVCAR-3, 48 h; procedure, shortened: as §1
[7] = Antiproliferative activity against human HT-29 cells after 48 hrs by SRB assay; assay type: functional; conditions: HT-29, 48 h; procedure, shortened: as §1
[8] = Cytotoxicity against African green monkey Vero cells after 48 hrs by SRB assay; assay type: toxicity, cell-based; conditions: chlorocebus sabaeus
Procedure, shortened: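 Vero (ATCC CCL81) cells grown in DMEM with 10% FBS and gentamicin at 37°C, 5% CO2. Cells exposed in triplicate to 1000, 500, 100, 10, 1 and 0.1 µg/mL, with untreated cells as control. Viability read by sulforhodamine B colorimetry. CC50 is the concentration giving 50% cytotoxicity.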

Human alphaherpesvirus 1 = test: Antiviral activity against Herpes simplex type I KOS; assay type: functional; conditions: Human alphaherpesvirus 1, KOS
[9] = Selectivity index, ratio of CC50 for Herpes simplex type I KOS infected African green monkey Vero cells to EC50 for Herpes simplex virus type 1 KOS; assay type: toxicity, cell-based; conditions: Herpes simplex virus type 1 KOS infected Vero cells, read-out: Ratio CC50/EC50
Procedure, shortened: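 SI calculated as CC50/EC50. CC50 is the 50% cytotoxic concentration on Vero cells by sulforhodamine B, tested in triplicate from 0.1 to 1000 µg/mL. EC50 is the concentration protecting 50% of cells against HSV-1, with acyclovir as HSV-1 standard and drug-free cells as control.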

[10] = Antiproliferative activity against human UACC62 cells after 48 hrs by SRB assay; assay type: functional; conditions: UACC-62, 48 h; procedure, shortened: as §1
[11] = Antiproliferative activity against human PC3 cells after 48 hrs by SRB assay; assay type: functional; conditions: PC-3, 48 h; procedure, shortened: as §1

Row | Compound | GI50 [1] [µM] | GI50 [2] [µM] | GI50 [3] [µM] | GI50 [4] [µM] | GI50 [5] [µM] | GI50 [6] [µM] | GI50 [7] [µM] | CC50 at 48 h [8] [µM] | EC50 (Human alphaherpesvirus 1) [µM] | selectivity ratio [9] | GI50 [10] [µM] | GI50 [11] [µM]
1 | O=C1CS/C(=N\NC(=O)c2cc3c([nH]c4ccccc43)c(-c3ccccc3)n2)N1 | 15.8 | 11.4 | 28.1 | 16.3 | 18.2 | 9.88 | 19.5 | 2490 | 102 | 24.4 | – | –
2 | O=C1CS/C(=N\NC(=O)c2cc3c([nH]c4ccccc43)c(-c3ccccc3Cl)n2)N1 | – | 1.42 | > 100 | 6.1 | 3.85 | 0.01 | 10.8 | 766 | > 100 | – | – | –
3 | O=C(N/N=C1\SCC(=O)N1c1ccccc1)c1cc2c([nH]c3ccccc32)c(-c2ccccc2F)n1 | > 100 | > 100 | > 100 | > 100 | > 100 | > 100 | > 100 | 339 | > 100 | – | – | –
4 | CN(C)c1ccc(-c2nc(C(=O)N/N=C3\SCC(=O)N3c3ccccc3)cc3c2[nH]c2ccccc23)cc1 | 12.5 | 15 | 35.4 | 3.97 | 17.9 | > 100 | 38.1 | 817 | 50 | 16.4 | – | –
5 | CCN1C(=O)CS/C1=N\NC(=O)c1cc2c([nH]c3ccccc32)c(-c2ccc(N(C)C)cc2)n1 | 63.3 | 54.9 | 2.6 | 6.61 | 59 | 2.42 | 65.7 | 1650 | 6.78 | 243 | – | –
6 | CCN1C(=O)CS/C1=N\NC(=O)c1cc2c([nH]c3ccccc32)c(-c2cccc([N+](=O)[O-])c2)n1 | > 100 | > 100 | 3.27 | > 100 | > 100 | > 100 | > 100 | 1790 | 86.5 | 20.7 | – | –
7 | CN(C)c1ccc(-c2nc(C(=O)NN3C(=O)CSC3c3ccccc3)cc3c2[nH]c2ccccc23)cc1 (centres undefined) | 64.5 | > 100 | 64.5 | > 100 | > 100 | > 100 | > 100 | 467 | 0.8 | 592 | – | –
8 | O=C(NN1C(=O)CSC1c1ccccc1Cl)c1cc2c([nH]c3ccccc32)c(-c2ccccc2)n1 (centres undefined) | > 100 | > 100 | > 100 | > 100 | > 100 | > 100 | > 100 | – | – | – | > 100 | > 100
9 | O=C(NN1C(=O)CSC1c1cccs1)c1cc2c([nH]c3ccccc32)c(-c2ccccc2)n1 (centres undefined) | > 100 | > 100 | > 100 | > 100 | > 100 | > 100 | > 100 | – | – | – | > 100 | > 100
10 | O=C(NN1C(=O)CSC1c1ccccc1)c1cc2c([nH]c3ccccc32)c(-c2ccccc2F)n1 (centres undefined) | 84.1 | 63.1 | > 100 | > 100 | > 100 | 0.73 | > 100 | 637 | 30.3 | 21 | – | –
11 | COc1ccc(-c2nc(C(=O)N/N=C3/NC(=O)CS3)cc3c2[nH]c2ccccc23)cc1 | – | 0.49 | > 100 | 9.98 | 7.15 | 1.12 | 16.5 | – | – | – | – | –
12 | O=C(N/N=C1\SCC(=O)N1c1ccccc1)c1cc2c([nH]c3ccccc32)c(-c2cccc([N+](=O)[O-])c2)n1 | 1.59 | 2.36 | 0.19 | 1.53 | 3.91 | 0.83 | 2.28 | 1170 | 17.2 | 67.8 | – | –
13 | O=C(NN1C(=O)CSC1c1ccccc1)c1cc2c([nH]c3ccccc32)c(-c2cccc([N+](=O)[O-])c2)n1 (centres undefined) | > 100 | > 100 | > 100 | > 100 | > 100 | 1.25 | > 100 | 1080 | 2.02 | 534 | – | –
14 | CCN1C(=O)CS/C1=N\NC(=O)c1cc2c([nH]c3ccccc32)c(-c2ccccc2F)n1 | > 100 | > 100 | > 100 | > 100 | > 100 | > 100 | > 100 | 2980 | > 100 | – | – | –
15 | O=C(N/N=C1\SCC(=O)N1c1ccccc1)c1cc2c([nH]c3ccccc32)c(-c2ccccc2)n1 | 17.5 | 28 | 3.13 | 13.6 | 37.2 | 17.5 | > 100 | 1480 | 78.9 | 18.8 | – | –
16 | CCN1C(=O)CS/C1=N\NC(=O)c1cc2c([nH]c3ccccc32)c(-c2ccc(OC)cc2)n1 | 1.95 | 6.52 | 12.2 | – | 8.56 | 6.52 | 9.62 | 1730 | 26.6 | 65.2 | – | –
17 | CCN1C(=O)CS/C1=N\NC(=O)c1cc2c([nH]c3ccccc32)c(-c2ccccc2Cl)n1 | 0.74 | 6.84 | 0.25 | – | 4.12 | 3.97 | 88.9 | 1400 | > 100 | – | – | –
18 | O=C1CS/C(=N\NC(=O)c2cc3c([nH]c4ccccc43)c(-c3cccc([N+](=O)[O-])c3)n2)N1 | – | 40.1 | 0.62 | 16.1 | > 100 | > 100 | > 100 | – | – | – | – | –
19 | O=C1CS/C(=N\NC(=O)c2cc3c([nH]c4ccccc43)c(-c3ccccc3F)n2)N1 | 9.57 | 11.9 | 66.4 | 20.3 | 21.1 | 12.3 | 32.4 | 1070 | 19.6 | 54.9 | – | –
20 | CCN1C(=O)CS/C1=N\NC(=O)c1cc2c([nH]c3ccccc32)c(-c2ccccc2)n1 | 0.46 | 17.2 | 8.89 | – | > 100 | > 100 | > 100 | – | – | – | – | –
